Laboratory results published in ChEMBL document CHEMBL1142716, “2-Hydroxy-4,6-diamino-[1,3,5]triazines: a novel class of VEGF-R2 (KDR) tyrosine kinase inhibitors” (J Med Chem, 2005).
pIC50: −log10 of the molar value.

What was measured:
[1] = biological target: T1, Vascular endothelial growth factor receptor 2 (Homo sapiens, UniProt P35968); test: In vitro inhibition of Vascular endothelial growth factor receptor 2 at 10 uM ATP
[2] = biological target: T1, Vascular endothelial growth factor receptor 2; test: Inhibition of KDR-induced MAP kinase autophosphorylation assay in HUVEC cells; type: functional, cell-based
Method in brief: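 Low-passage HUVECs (passage 3-12) were grown to confluence, serum-starved, treated with compound or DMSO, then stimulated with VEGF. Cells were lysed, run on SDS-PAGE and immunoblotted quantitatively with a phospho-p42/44 MAP kinase (pERK1/2) antibody. Inhibition is expressed as a percent of VEGF-stimulated phosphorylation in DMSO controls. IC50 values are the mean of three independent experiments.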

[3] = biological target: T2, Epidermal growth factor receptor (Homo sapiens, UniProt P00533); test: Inhibition of human epidermal growth factor receptor
Method in brief: (§1)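 Cell-based counterscreen. Cells were grown, treated with compound and fixed in wells. EGF-R-induced phosphorylation of MAP kinase was then read directly by a phosphorylation-specific ELISA.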

[4] = biological target: Fibroblast growth factor receptor 1 (Mus musculus, UniProt P16092); test: Inhibition of mouse Fibroblast growth factor receptor 1 expressed in NIH 3T3 fibroblasts
Method in brief: (§2)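 Cell-based counterscreen for growth-factor-induced p42/44 MAP kinase phosphorylation through EGFR, insulin receptor or FGFR-1. Cells were grown, treated and fixed in 96-well plates, and phosphorylation was read by phospho-specific ELISA.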

[5] = biological target: Platelet-derived growth factor receptor (Homo sapiens, UniProt P09619+P16234); test: Inhibition of PDGF-R2 tyrosine kinase; type: protein-complex assay
[6] = species on record: Rattus norvegicus; test: Total tube length (arbitrary units) of aortic rings was measured by aortic ring assay in rat at 0.3 uM concentration of the compound; type: functional, Aorta
Method in brief: (§3)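 Rings cut from rat aorta were embedded in collagen gels containing 5 ng/mL VEGF and cultured for 7 days with test compound. The total length of capillary-like sprouts growing out from each ring was measured in arbitrary units and reported with SEM.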

[7] = biological target: Angiopoietin-1 receptor (Homo sapiens, UniProt Q02763); test: Inhibition of tyrosine protein kinase receptor TIE-2
[8] = Inhibition of fibroblast growth factor receptor 1
[9] = biological target: T3, Insulin receptor (Homo sapiens, UniProt P06213); test: Inhibition of human Insulin receptor expressed in CHO cells; type: cell-based; method in brief: as §2
[10] = biological target: Macrophage colony-stimulating factor 1 receptor (Homo sapiens, UniProt P07333); test: Inhibition of c-fms tyrosine kinase
[11] = Inhibition of c-Src tyrosine kinase
[12] = species on record: Rattus norvegicus; test: Total tube length (arbitrary units) of aortic rings was measured by aortic ring assay in rat at 30 uM concentration of the compound; type: functional, Aorta; method in brief: as §3
[13] = test system: HUVEC; test: Inhibitory concentration against HUVEC cells; type: functional, cell-based; conditions: Homo sapiens
[14] = biological target: T3, Insulin receptor; test: Inhibition of beta IRK tyrosine kinase
[15] = species on record: Rattus norvegicus; test: Total tube length (arbitrary units) of aortic rings was measured by aortic ring assay in rat at 3 uM concentration of the compound; type: functional, Aorta; method in brief: as §3
[16] = biological target: T2, Epidermal growth factor receptor; test: Inhibition of human Epidermal growth factor receptor expressed in A431; method in brief: as §1
[17] = Inhibition of Fibroblast growth factor receptor 1

T2 sequence (P00533 whole entry): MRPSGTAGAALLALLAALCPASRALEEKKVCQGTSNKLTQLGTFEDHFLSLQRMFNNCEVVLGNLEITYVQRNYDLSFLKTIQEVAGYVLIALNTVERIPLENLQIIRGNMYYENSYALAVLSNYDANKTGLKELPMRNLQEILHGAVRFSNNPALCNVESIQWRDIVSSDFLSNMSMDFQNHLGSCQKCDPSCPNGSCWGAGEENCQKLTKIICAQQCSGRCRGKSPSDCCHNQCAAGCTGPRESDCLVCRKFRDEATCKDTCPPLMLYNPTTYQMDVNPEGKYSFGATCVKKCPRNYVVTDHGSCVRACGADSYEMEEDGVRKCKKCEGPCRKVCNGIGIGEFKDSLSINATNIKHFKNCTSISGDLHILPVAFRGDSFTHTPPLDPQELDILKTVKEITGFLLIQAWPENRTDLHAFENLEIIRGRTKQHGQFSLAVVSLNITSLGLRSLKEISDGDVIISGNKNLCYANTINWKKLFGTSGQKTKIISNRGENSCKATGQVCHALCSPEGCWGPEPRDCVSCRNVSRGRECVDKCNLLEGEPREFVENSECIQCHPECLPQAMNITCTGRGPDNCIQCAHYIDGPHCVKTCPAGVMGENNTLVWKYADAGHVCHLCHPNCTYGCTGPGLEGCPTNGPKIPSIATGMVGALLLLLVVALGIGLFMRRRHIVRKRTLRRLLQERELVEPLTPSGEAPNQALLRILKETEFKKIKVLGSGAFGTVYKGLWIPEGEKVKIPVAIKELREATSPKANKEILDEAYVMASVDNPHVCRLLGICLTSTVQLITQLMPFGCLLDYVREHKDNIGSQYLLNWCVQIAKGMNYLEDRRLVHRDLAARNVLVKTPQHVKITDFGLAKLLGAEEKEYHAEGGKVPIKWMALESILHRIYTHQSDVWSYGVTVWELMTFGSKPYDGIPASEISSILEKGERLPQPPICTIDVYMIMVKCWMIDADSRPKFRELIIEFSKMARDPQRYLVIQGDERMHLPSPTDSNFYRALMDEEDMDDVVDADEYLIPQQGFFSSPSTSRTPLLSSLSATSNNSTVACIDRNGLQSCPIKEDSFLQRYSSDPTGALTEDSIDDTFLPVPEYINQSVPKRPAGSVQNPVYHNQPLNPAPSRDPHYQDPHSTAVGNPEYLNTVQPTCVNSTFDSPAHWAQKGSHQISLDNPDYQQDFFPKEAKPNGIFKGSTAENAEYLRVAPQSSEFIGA
Chain of Fibroblast growth factor receptor 1 (P16092 whole entry): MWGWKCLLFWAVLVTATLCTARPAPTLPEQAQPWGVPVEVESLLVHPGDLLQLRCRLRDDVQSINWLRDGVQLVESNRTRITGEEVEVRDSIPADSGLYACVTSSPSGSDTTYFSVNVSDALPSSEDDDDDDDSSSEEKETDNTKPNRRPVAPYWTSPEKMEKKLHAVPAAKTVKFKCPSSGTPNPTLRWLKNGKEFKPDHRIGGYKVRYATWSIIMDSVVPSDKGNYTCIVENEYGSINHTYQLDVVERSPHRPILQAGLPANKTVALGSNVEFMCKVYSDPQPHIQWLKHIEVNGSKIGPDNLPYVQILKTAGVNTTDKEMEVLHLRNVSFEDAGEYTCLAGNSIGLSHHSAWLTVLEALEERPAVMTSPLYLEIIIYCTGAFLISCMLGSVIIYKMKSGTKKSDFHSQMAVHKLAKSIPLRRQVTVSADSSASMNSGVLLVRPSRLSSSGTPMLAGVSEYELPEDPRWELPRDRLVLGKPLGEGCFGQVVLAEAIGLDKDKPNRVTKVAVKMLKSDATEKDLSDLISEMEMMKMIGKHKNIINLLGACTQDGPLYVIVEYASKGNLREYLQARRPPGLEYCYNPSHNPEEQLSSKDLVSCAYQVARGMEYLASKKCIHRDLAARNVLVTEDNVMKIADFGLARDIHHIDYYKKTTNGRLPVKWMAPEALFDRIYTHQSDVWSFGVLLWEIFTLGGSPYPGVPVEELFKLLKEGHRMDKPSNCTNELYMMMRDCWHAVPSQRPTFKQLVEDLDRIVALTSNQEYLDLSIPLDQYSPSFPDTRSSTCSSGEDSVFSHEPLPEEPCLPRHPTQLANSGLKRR
Chain of Angiopoietin-1 receptor (Q02763 whole entry): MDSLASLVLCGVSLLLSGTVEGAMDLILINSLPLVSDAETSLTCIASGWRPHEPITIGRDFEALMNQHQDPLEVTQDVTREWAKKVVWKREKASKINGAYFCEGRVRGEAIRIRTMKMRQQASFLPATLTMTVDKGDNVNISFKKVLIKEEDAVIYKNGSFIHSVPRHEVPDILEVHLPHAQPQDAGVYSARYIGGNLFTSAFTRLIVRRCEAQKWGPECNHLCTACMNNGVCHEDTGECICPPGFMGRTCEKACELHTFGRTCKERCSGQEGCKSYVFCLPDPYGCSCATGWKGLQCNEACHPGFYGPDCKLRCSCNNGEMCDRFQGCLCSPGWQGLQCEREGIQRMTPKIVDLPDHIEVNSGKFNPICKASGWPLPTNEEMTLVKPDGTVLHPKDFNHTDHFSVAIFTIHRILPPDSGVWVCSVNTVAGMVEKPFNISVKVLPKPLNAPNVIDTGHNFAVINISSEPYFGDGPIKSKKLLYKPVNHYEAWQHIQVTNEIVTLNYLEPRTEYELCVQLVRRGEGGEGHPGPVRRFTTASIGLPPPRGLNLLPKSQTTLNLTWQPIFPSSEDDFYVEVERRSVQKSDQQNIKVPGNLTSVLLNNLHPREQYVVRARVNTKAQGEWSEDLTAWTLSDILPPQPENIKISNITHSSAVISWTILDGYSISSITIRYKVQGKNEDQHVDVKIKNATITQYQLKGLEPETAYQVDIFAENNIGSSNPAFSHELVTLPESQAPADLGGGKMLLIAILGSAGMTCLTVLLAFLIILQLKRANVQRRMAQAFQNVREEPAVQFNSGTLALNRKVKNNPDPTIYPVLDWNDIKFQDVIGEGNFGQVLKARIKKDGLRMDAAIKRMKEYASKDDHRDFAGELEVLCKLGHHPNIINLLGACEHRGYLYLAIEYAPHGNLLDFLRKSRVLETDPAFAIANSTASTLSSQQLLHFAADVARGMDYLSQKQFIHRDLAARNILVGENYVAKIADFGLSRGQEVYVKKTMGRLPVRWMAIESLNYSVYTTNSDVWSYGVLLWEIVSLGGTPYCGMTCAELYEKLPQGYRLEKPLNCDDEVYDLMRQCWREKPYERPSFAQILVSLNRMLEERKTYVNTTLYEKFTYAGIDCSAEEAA
T1 sequence (P35968 whole entry): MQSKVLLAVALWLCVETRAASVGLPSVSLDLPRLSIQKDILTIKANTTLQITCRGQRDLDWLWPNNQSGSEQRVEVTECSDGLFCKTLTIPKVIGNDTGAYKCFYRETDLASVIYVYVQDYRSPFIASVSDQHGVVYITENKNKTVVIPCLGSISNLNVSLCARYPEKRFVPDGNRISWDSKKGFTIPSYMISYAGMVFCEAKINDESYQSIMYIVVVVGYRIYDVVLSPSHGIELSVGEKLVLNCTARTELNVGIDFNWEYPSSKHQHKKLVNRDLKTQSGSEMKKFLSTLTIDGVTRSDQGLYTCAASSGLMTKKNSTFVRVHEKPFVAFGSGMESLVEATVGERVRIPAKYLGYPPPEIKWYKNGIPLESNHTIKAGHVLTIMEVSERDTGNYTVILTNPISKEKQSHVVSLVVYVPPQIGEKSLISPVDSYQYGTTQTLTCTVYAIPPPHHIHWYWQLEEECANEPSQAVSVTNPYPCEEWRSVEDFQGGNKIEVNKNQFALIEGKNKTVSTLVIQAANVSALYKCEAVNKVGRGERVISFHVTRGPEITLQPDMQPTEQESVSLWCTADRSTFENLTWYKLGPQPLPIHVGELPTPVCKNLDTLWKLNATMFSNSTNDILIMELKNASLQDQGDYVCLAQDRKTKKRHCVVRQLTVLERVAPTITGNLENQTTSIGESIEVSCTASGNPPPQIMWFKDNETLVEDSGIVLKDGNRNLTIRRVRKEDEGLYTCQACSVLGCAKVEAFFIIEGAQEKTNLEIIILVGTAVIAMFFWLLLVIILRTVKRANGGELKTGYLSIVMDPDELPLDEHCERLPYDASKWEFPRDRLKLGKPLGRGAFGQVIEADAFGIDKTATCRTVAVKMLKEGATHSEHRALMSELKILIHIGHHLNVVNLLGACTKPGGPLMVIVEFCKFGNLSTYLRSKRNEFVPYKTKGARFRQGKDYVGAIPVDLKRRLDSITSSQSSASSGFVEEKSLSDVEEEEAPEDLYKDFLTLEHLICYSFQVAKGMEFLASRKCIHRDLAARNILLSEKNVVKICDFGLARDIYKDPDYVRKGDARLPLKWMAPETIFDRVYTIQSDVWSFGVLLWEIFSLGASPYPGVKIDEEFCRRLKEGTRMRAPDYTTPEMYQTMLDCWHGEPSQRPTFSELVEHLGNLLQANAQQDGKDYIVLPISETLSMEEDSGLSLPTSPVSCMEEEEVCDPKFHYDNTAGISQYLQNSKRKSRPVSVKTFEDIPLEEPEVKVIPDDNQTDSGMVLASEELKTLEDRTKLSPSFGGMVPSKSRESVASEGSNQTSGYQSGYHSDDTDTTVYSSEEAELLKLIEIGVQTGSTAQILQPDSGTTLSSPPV

| Structure (SMILES) | pIC50 [1] | pIC50 [2] | pIC50 [3] | pIC50 [4] | pIC50 [5] | pIC50 [7] | pIC50 [8] | pIC50 [9] | pIC50 [10] | pIC50 [11] | pIC50 [14] | pIC50 [16] | pIC50 [17] | Activity [6] | Activity [12] | pIC50 [13] | Activity [15] |
| --- | --- | --- | --- | --- | --- | --- | --- | --- | --- | --- | --- | --- | --- | --- | --- | --- | --- |
| CC(C)(Nc1nc(O)nc(Nc2ccc3[nH]cnc3c2)n1)c1ccccc1 | 6.62 | < 4.70 | – | – | – | – | – | – | – | – | – | – | – | – | – | – | – |
| CCN(Cc1ccccc1)c1nc(O)nc(Nc2ccc3ncsc3c2)n1 | 7.31 | 6.22 | – | < 5.00 | 5.60 | 6.40 | – | < 5.00 | 5.37 | 5.51 | 5.40 | < 5.00 | < 4.90 | – | – | – | – |
| COc1nc(Nc2ccc3ncsc3c2)nc(NC(C)(C)c2ccccc2)n1 | 5.21 | < 4.52 | – | – | – | – | – | – | – | – | – | – | – | – | – | – | – |
| CC(C)(Nc1nc(Cl)nc(Nc2ccc3ncsc3c2)n1)c1ccccc1 | 5.26 | 5.97 | – | – | – | – | – | – | – | – | – | – | – | – | – | – | – |
| CN(Cc1ccccc1)c1nc(O)nc(Nc2ccc3ncsc3c2)n1 | 6.49 | 5.62 | – | – | – | – | – | – | – | – | – | – | – | – | – | – | – |
| Oc1nc(NCc2ccccc2)nc(Nc2ccc3ncsc3c2)n1 | 5.70 | < 4.52 | – | – | – | – | – | – | – | – | – | – | – | – | – | – | – |

Compounds with a higher pIC50 [1], results first:

| pIC50 [1] | pIC50 [2] | pIC50 [3] | pIC50 [4] | pIC50 [5] | pIC50 [7] | pIC50 [8] | pIC50 [9] | pIC50 [10] | pIC50 [11] | pIC50 [14] | pIC50 [16] | pIC50 [17] | Structure (SMILES) | Activity [6] | Activity [12] | pIC50 [13] | Activity [15] |
| --- | --- | --- | --- | --- | --- | --- | --- | --- | --- | --- | --- | --- | --- | --- | --- | --- | --- |
| 7.40 | 6.08 | – | < 5.00 | 5.41 | 6.15 | 5.74 | < 5.00 | 4.85 | 5.74 | 6.38 | < 5.00 | – | CC(C)(Nc1nc(NO)nc(Nc2ccc3ncsc3c2)n1)c1ccccc1 | – | – | – | – |
| 7.46 | 6.40 | – | < 5.00 | 5.10 | 6.00 | < 4.90 | < 5.00 | < 4.90 | 5.37 | 6.26 | < 5.00 | – | CC(C)(Nc1nc(O)nc(Nc2ccc3ncsc3c2)n1)c1ccccc1 | – | – | – | – |
| 7.74 | 6.55 | < 5.00 | < 5.00 | < 4.90 | 6.74 | < 4.90 | < 5.00 | < 4.90 | < 4.90 | 4.96 | – | – | CC(C)N(Cc1ccccc1)c1nc(O)nc(Nc2ccc3ncsc3c2)n1 | 1503 | 36.3 | 6.55 | 348 |
